Data published in ChEMBL document CHEMBL3124867, “Hepatitis C replication inhibitors that target the viral NS4B protein” (J Med Chem, 2014).

Assays:
[1] = test system: Hepatitis C virus; assay: Antiviral activity against wild-type Hepatitis C virus genotype 1a infected in po dosed PXB mouse assessed as log reduction in viral mRNA titer administered bid every 12 hrs for 7 days measured on day 7 relative to control; type: functional, organism-based; conditions: Hepacivirus hominis; subtype 1a
In short: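 PXB mice were infected with HCV genotype 1a wild-type virus and treated 5−8 weeks later (n = 4/group). Oral dosing b.i.d. for 7 days: prodrug at 10 or 30 mg/kg, or positive control at 100 mg/kg. Serum HCV RNA titers (viral load) were followed over the course of dosing.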

[2] = test system: Rattus norvegicus; assay: Prodrug conversion in CD rat assessed as 4-(3-chloro-6-cyclopropyl-8-(trifluoromethyl)imidazo[1,2-a]pyridine-2-carbonyl)-1-((trans)-4-hydroxycyclohexyl)piperazin-2-one level at 300 mg/kg, po; type: ADME, organism-based; design: dose 300 mg/kg, route oral; conditions: in vivo
In short: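 CD rats were given a single oral dose of 300 mg/kg of parent suspension or of prodrug. Plasma was assayed for the parent drug and for uncleaved prodrug.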

[3] = test system: Liver; assay: Drug uptake in PXB mouse liver assessed as 4-(3-chloro-6-cyclopropyl-8-(trifluoromethyl)imidazo[1,2-a]pyridine-2-carbonyl)-1-((trans)-4-hydroxycyclohexyl)piperazin-2-one level at 10 to 30 mg/kg, po bid every 12 hrs for 7 days measured 12 hrs post last dose; type: ADME, organism-based; design: dose 10-30 mg/kg, route oral; conditions: in vivo
In short: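 Uninfected PXB mice were given the prodrug orally at 10 or 30 mg/kg b.i.d. for 7 days. Liver tissue was taken 12 h after the day-7 dose and the level of parent drug in liver was measured relative to plasma.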

[4] = test system: Mus musculus; assay: AUC (0 to 12 hrs) in PXB mouse assessed as 4-(3-chloro-6-cyclopropyl-8-(trifluoromethyl)imidazo[1,2-a]pyridine-2-carbonyl)-1-((trans)-4-hydroxycyclohexyl)piperazin-2-one level at 10 mg/kg, po; type: ADME, organism-based, Plasma; design: time < 12 hr, dose 10 mg/kg, route oral; conditions: in vivo
In short: (§1)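 Single oral dose of the phosphate prodrug at 10 or 30 mg/kg to uninfected PXB mice (n = 3/group). Plasma levels of the parent drug were followed over 12 h, and AUC0−12h was calculated for the parent.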

[5] = test system: Hepatitis C virus; assay: Antiviral activity against wild-type Hepatitis C virus genotype 1a infected in PXB mouse assessed as log reduction in viral mRNA titer at 10 to 30 mg/kg, po bid every 12 hrs for 7 days measured on day 4 relative to control; type: functional, Hepacivirus hominis, subtype 1a; conditions: dose mg/kg 10-30
In short: (§2)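 PXB mice infected with wild-type HCV genotype 1a virus were dosed orally b.i.d. 5−8 weeks after infection with the phosphate prodrug of the lead (10 or 30 mg/kg) for 7 days, n = 4/group. A non-nucleoside NS5B inhibitor at 100 mg/kg b.i.d. served as positive control. Read-out was HCV viral RNA titer (viral load) over the course of treatment.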

[6] = Toxicity in po dosed PXB mouse assessed as compound accumulation administered bid every 12 hrs for 7 days; type: organism-based; conditions: in vivo
In short: (§3)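 Repeat-dose tolerability study in uninfected PXB mice, run before HCV infection. The test agent was given orally as a phosphate prodrug at 10 and 30 mg/kg b.i.d. for 7 days. Plasma exposure of the parent drug was followed over the course, and liver tissue was taken 12 h after dosing on day 7.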

[7] = Toxicity in po dosed PXB mouse assessed as induction of metabolism administered bid every 12 hrs for 7 days; type: organism-based; conditions: in vivo; in short: as §3
[8] = Aqueous solubility in fasted state simulated intestinal fluid at pH 6.5 by LC/UV analysis; type: physicochemical
[9] = test system: Hepatitis C virus; assay: Antiviral activity against wild-type Hepatitis C virus genotype 1a infected in PXB mouse assessed as log reduction in viral mRNA titer at 10 to 30 mg/kg, po bid every 12 hrs for 7 days measured after 12 hrs relative to control; type: functional, Hepacivirus hominis, subtype 1a; conditions: dose mg/kg 10-30; in short: as §2
[10] = test system: Mus musculus; assay: AUC (0 to 12 hrs) in PXB mouse assessed as 4-(3-chloro-6-cyclopropyl-8-(trifluoromethyl)imidazo[1,2-a]pyridine-2-carbonyl)-1-((trans)-4-hydroxycyclohexyl)piperazin-2-one level at 30 mg/kg, po; type: ADME, organism-based, Plasma; design: time < 12 hr, dose 30 mg/kg, route oral; conditions: in vivo; in short: as §1

With O=C(c1nc2c(C(F)(F)F)cc(C3CC3)cn2c1Cl)N1CCN([C@H]2CC[C@H](OP(=O)(O)O)CC2)C(=O)C1 the Activity [1] was “Dose-dependent effect”, the Stability [2] was “Unstable” and the Drug uptake [3] was “Active”. It also gave an AUC [4] of 15000 ng·h/mL, an FC [5] of 4 and an MTD at 7 days [6] of 10 mg/kg. The MTD at 7 days [7] was 30 mg/kg, the solubility [8] was greater than 1000 µg/mL and the FC [9] was 1. The AUC [10] was 66000 ng·h/mL.
